Assay results: ChEMBL document CHEMBL4007473, “Discovery of Potent and Orally Bioavailable GPR40 Full Agonists Bearing Thiophen-2-ylpropanoic Acid Scaffold” (J Med Chem, 2017)
The source made the active and inactive calls. The calls are words filed in the database; no cut-off is given here.

Experiments:
[1] = molecular target: T1, Free fatty acid receptor 1 (Homo sapiens, UniProt O14842); experiment: Agonist activity at human GPR40 expressed in CHO cells assessed as increase in intracellular Ca2+ flux by Fluo 4-AM dye based assay; format: functional, cell-based
T1 sequence (O14842 whole entry): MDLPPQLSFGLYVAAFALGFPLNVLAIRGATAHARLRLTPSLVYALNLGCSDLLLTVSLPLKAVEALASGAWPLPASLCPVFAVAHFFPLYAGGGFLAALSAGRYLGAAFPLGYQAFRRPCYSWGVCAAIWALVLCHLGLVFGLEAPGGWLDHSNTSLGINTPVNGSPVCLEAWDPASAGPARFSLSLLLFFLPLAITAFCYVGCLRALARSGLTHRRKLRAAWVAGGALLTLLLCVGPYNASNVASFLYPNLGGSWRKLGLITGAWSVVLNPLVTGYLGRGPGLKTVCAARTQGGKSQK

[2] = molecular target: T1, Free fatty acid receptor 1; experiment: Agonist activity at human GPR40 expressed in CHO cells assessed as increase in intracellular Ca2+ flux by Fluo 4-AM dye based assay relative to 3-(4-((2',6'-dimethylbiphenyl-3-yl)methoxy)phenyl)propanoic acid; format: functional, cell-based
Outline: (§1)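 CHO cells stably expressing hGPR40 or hGPR120, seeded and incubated overnight at 37 ℃, 5% CO2. Loaded 90 min with Fluo 4-AM (3 μM) and probenecid (2.5 mM) in HBSS/0.1% BSA, washed, equilibrated 10 min. Ca2+ read as change in 585/525 ratio before and after compound addition; EC50 and Emax fitted from curves, Emax relative to reference agonist 4; mean ± SD, three independent experiments.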

[3] = molecular target: T1, Free fatty acid receptor 1; experiment: Agonist activity at human GPR40 expressed in CHO cells assessed as increase in intracellular Ca2+ flux at 20 uM by Fluo 4-AM dye based assay; format: functional, cell-based; outline: as §1
[4] = molecular target: T1, Free fatty acid receptor 1; experiment: Agonist activity at human GPR40 expressed in CHO cells assessed as increase in intracellular Ca2+ flux at 10 uM by Fluo 4-AM dye based assay; format: functional, cell-based; outline: as §1
[5] = Inhibition of hepatobiliary transporter in Sprague-Dawley rat sandwich-cultured rat hepatocytes assessed as decrease in d8-TCA by measuring biliary excretion index at 1 to 25 uM incubated for 15 mins followed by d8-TCA addition measured after 15 mins by LC-MS/MS analysis; format: ADME; conditions: 0.25 h
Outline: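 Sandwich-cultured hepatocytes from male SD rats exposed to compound 15 min in standard HBSS. Cells rinsed and pre-incubated 15 min at 37 ℃ in standard or Ca2+-free HBSS, then incubated 15 min with compound plus 1 µM d8-TCA. Washed with ice-cold PBS; cellular d8-TCA measured by LC-MS/MS. BEI = (A_HBSS – A_Ca-free)/A_HBSS × 100%.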

Mus musculus = experiment: Antidiabetic activity in ICR mouse assessed as decrease in blood glucose AUC at 10 mg/kg, po administered 30 mins prior to glucose challenge measured 120 mins post dose by OGTT; format: functional, organism-based
Outline: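 Six-week-old male ICR mice fasted 16 h, n = 10 per group, dosed orally in 0.5% methylcellulose/20% PEG400 (10 or 20 mg/kg). Oral glucose load 2.5 g/kg by gavage 30 min later. Tail-vein glucose read at -30, 0, 30, 60, 90 and 120 min; AUC0-120 min computed and compared with vehicle.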

[6] = molecular target: Free fatty acid receptor 1 (Mus musculus) (UniProt Q76JU9); experiment: Agonist activity at GPR40 in mouse MIN6 cells assessed as increase in 25 mM glucose-stimulated insulin secretion at 10 uM after 1 hr by ELISA; format: cell-based
Sequence of Free fatty acid receptor 1 (Mus musculus) (Q76JU9 whole entry): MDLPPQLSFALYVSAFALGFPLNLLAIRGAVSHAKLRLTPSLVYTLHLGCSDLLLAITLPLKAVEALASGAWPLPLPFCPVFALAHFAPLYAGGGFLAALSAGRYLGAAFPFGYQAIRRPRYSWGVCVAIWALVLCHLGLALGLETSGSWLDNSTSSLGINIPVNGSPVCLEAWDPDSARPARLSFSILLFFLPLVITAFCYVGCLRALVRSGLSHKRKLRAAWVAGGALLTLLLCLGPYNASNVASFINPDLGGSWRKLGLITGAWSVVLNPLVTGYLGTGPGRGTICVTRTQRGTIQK
Outline: (§2)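 MIN6 cells pre-incubated 2 h at 37 ℃ in KRBH buffer with 0.1% BSA, then stimulated 1 h at 37 ℃ with 2 mM or 25 mM glucose, alone or with test agents. Insulin secreted into supernatant quantified by ELISA; mean ± SD of four independent experiments, compared with DMSO.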

[7] = molecular target: Free fatty acid receptor 1 (Mus musculus) (UniProt Q76JU9); experiment: Agonist activity at GPR40 in mouse MIN6 cells assessed as increase in 25 mM glucose-stimulated insulin secretion at 300 nM after 1 hr by ELISA; format: cell-based; outline: as §2
[8] = molecular target: T1, Free fatty acid receptor 1; experiment: Agonist activity at human GPR40 expressed in HEK293T cells transfected with 0.05 ug of GPR40 expression plasmid assessed as increase in intracellular Ca2+ flux by Fluo 4-AM dye based assay; format: functional, cell-based; conditions: HEK-293T
Outline: (§3)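 Plasmid titration: HEK293T cells transiently transfected with 5 μg or 0.05 μg hGPR40 expression plasmid, plated on poly-D-lysine and held 24 h. Loaded with Fluo 4-AM (3 μM) and probenecid (2.5 mM) in HBSS/0.1% BSA for 90 min, washed, equilibrated 10 min. Ca2+ response measured as change in 585/525 ratio after compound addition; mean ± SD of three experiments.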

[9] = molecular target: T1, Free fatty acid receptor 1; experiment: Agonist activity at human GPR40 expressed in HEK293T cells transfected with 5 ug of GPR40 expression plasmid assessed as increase in intracellular Ca2+ flux by Fluo 4-AM dye based assay; format: functional, cell-based; conditions: HEK-293T; outline: as §3
[10] = molecular target: T2, Free fatty acid receptor 4 (Homo sapiens, UniProt Q5NUL3); experiment: Agonist activity at human GPR120 expressed in CHO cells assessed as increase in intracellular Ca2+ flux by Fluo 4-AM dye based assay; format: functional, cell-based; outline: as §1
T2 sequence (Q5NUL3 whole entry): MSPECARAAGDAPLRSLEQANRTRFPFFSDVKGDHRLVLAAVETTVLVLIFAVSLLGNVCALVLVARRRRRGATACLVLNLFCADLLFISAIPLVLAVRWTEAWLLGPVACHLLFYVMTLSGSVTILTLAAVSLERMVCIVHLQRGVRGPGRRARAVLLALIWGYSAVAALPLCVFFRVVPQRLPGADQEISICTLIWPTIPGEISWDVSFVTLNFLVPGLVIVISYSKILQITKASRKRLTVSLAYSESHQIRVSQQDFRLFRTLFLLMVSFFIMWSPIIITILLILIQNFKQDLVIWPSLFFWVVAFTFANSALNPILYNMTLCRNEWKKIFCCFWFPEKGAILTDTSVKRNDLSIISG

[11] = molecular target: T3, Peroxisome proliferator-activated receptor gamma (Homo sapiens, UniProt P37231); experiment: Agonist activity at PPARgamma (unknown origin) expressed in HEK293T cells by luciferase reporter gene assay; format: cell-based
T3 sequence (P37231 whole entry): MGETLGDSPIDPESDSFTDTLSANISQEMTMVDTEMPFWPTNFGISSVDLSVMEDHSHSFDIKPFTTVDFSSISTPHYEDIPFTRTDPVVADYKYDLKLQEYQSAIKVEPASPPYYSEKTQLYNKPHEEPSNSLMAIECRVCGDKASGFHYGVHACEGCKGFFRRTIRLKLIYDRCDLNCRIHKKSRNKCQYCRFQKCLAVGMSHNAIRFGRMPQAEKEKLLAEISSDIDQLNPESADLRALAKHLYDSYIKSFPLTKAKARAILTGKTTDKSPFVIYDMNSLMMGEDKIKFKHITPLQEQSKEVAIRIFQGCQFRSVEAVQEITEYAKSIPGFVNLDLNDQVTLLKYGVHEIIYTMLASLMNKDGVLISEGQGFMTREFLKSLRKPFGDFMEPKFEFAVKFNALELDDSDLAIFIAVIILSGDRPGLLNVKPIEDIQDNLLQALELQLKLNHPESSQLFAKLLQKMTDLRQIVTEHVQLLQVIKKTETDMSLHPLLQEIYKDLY

COc1ccc(F)c(-c2cccc(COc3ccc(CCC(=O)O)s3)c2)c1
EC50 [1]: 580 nM

Cc1cccc(C)c1-c1cccc(OCn2cc(CCC(=O)O)nn2)c1
Emax [2]: 95.6%
EC50 [1]: 32200 nM

Cc1cccc(C)c1-c1cccc(OCc2cn(CCC(=O)O)nn2)c1
Emax [2]: 79.9%
EC50 [1]: 14700 nM

Cc1cccc(C)c1-c1ccc(COc2ccc(CCC(=O)O)s2)cc1
Activity [3]: inactive

Cc1cccc(C)c1-c1cccc(COc2ccc(C(C)CC(=O)O)s2)c1 (racemic)
Activity [4]: inactive

CCO[C@@H](CC(=O)O)c1ccc(OCc2cccc(-c3c(C)cccc3C)c2)s1
EC50 [1]: 40100 nM

Cc1cccc(C)c1-c1cccc(COc2ccc(C(C#N)CC(=O)O)s2)c1 (racemic)
EC50 [1]: 110 nM

CC#CC(CC(=O)O)c1ccc(OCc2ccc(CN3CCC4(C=Cc5ccccc54)CC3)cc2)s1 (centres undefined)
Activity [3]: inactive

Cc1cccc(C)c1-c1cccc(COc2ccc(C(CC(=O)O)C3CC3)s2)c1 (racemic)
EC50 [1]: 3920 nM

CC#CC(CC(=O)O)c1ccc(OCc2cccc(-c3c(C)cc(OCCCS(C)(=O)=O)cc3C)c2)s1 (racemic)
EC50 [1]: 240 nM

Cc1cc(OCCCS(C)(=O)=O)cc(C)c1-c1cccc(COc2ccc3c(c2)OC[C@H]3CC(=O)O)c1
Activity [5]: Not Active
Activity (Mus musculus): Active
Activity [6]: Active
Activity [7]: Active
Activity [8]: inactive
Activity [9]: Active

Cc1cccc(C)c1-c1cccc(COc2cc3sc(C(=O)O)cc3s2)c1
Activity [3]: inactive

N#Cc1ccccc1-c1cccc(COc2ccc(CCC(=O)O)s2)c1
Activity [4]: inactive

Cc1cccc(C)c1-c1cccc(COc2ccc(C(CC(=O)O)c3c[nH]nn3)s2)c1 (racemic)
Activity [4]: inactive

Cc1cccc(C)c1-c1cccc(COc2cn(CCC(=O)O)nn2)c1
Emax [2]: 97.9%
EC50 [1]: 14800 nM

CCC(CC(=O)O)c1ccc(OCc2cccc(-c3c(C)cccc3C)c2)s1 (racemic)
Activity [4]: inactive

CCOC(CC(=O)O)c1ccc(OCc2cccc(-c3c(C)cccc3C)c2)s1 (racemic)
EC50 [1]: 57 nM

CC#CC(CC(=O)O)c1ccc(OCc2cccc(-c3c(C)cc(OCC4(C)COC4)cc3C)c2)s1 (racemic)
EC50 [1]: 450 nM

CCO[C@H](CC(=O)O)c1ccc(OCc2cccc(-c3c(C)cccc3C)c2)s1
EC50 [10]: > 10000 nM
EC50 [11]: > 10000 nM
Activity [6]: inactive
Emax [2]: 147%
EC50 [1]: 50 nM

O=C(O)CCc1ccc(OCc2cccc(-c3ccc(C(F)(F)F)cc3)c2)s1
Activity [4]: inactive

N#CCc1ccccc1C#Cc1ccc(CCC(=O)O)s1
EC50 [1]: 640 nM

Cc1cccc(C)c1-c1cccc(COc2csc(CCC(=O)O)c2)c1
Emax [2]: 135%
EC50 [1]: 2320 nM

CCCC(CC(=O)O)c1ccc(OCc2cccc(-c3c(C)cccc3C)c2)s1 (racemic)
Activity [4]: inactive

O=C(O)CCc1ccc(OCc2cccc(-c3cc(Cl)nc(Cl)c3)c2)s1
Activity [4]: inactive

Cc1cccc(C)c1-c1cccc(COc2ccc([C@H](CC(=O)O)c3ccon3)s2)c1
Activity [4]: inactive

CC#CC(CC(=O)O)c1ccc(OCc2cccc(-c3c(C)cccc3C)c2)s1 (racemic)
EC50 [1]: 210 nM

Cc1cccc(C)c1-c1cccc(COc2cc3sc(CCC(=O)O)cc3s2)c1
Activity [3]: inactive

CC/C=C\C/C=C\C/C=C\C/C=C\C/C=C\C/C=C\CCC(=O)O
Activity [8]: Active
Activity [9]: Active

CC#CC(CC(=O)O)c1ccc(OCc2cccc(-c3c(C)cc(OC4CCN(C)CC4)cc3C)c2)s1 (racemic)
Activity [4]: inactive

CC#C[C@H](CC(=O)O)c1ccc(OCc2cccc(-c3c(C)cc(OCCCS(C)(=O)=O)cc3C)c2)s1
EC50 [1]: 410 nM

Cc1cccc(C)c1-c1cccc(COc2ccc(CCC(=O)O)s2)c1
EC50 [10]: > 10000 nM
EC50 [11]: > 10000 nM
Activity [6]: inactive
Emax [2]: 140%
EC50 [1]: 32 nM

Cc1cccc(C)c1-c1cccc(COc2ccc(CCC(=O)O)cc2)c1
Emax [2]: 100%
EC50 [1]: 8 nM

Cc1cccc(C)c1-c1cccc(OCc2ccc(CCC(=O)O)s2)c1
Emax [2]: 136%
EC50 [1]: 2420 nM

Cc1cccc(C)c1-c1cccc(COc2ccc(CC3SC(=O)NC3=O)s2)c1 (centres undefined)
EC50 [1]: 82 nM

COC(CC(=O)O)c1ccc(OCc2cccc(-c3c(C)cccc3C)c2)s1 (racemic)
EC50 [1]: 210 nM

O=C(O)CCc1ccc(OCc2cccc(-c3ccncc3Cl)c2)s1
EC50 [1]: 2010 nM

O=C(O)CCc1ccc(OCc2cccc(-c3ccccc3C(F)(F)F)c2)s1
EC50 [1]: 2710 nM

NC(=O)c1ccccc1-c1cccc(COc2ccc(CCC(=O)O)s2)c1
Activity [4]: inactive

COc1ccccc1-c1cccc(COc2ccc(CCC(=O)O)s2)c1
Activity [4]: inactive
